Test results: ChEMBL document CHEMBL3817760, “Design, synthesis and evaluation of novel indandione derivatives as multifunctional agents with cholinesterase inhibition, anti-β-amyloid aggregation, antioxidant and neuroprotection properties against Alzheimer's disease” (Bioorg Med Chem, 2016)
Activity calls are given as the source filed them. The calls are words filed in the database; no cut-off is given here.

What was measured:
[1] = Cytotoxicity against human SH-SY5Y cells assessed as cell viability at 50 uM after 48 hrs by MTT assay; type: cell-based; settings: read-out: Activity
Method in brief: (§1)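 SH-SY5Y cells grown in DMEM with 10% FBS and 1% penicillin-streptomycin at 37°C, 5% CO2. Plated at 2000 cells/well and cultured 24 h, then exposed 48 h to compound at 1-100 μM (DMSO stock diluted in complete medium). MTT added for 4 h, formazan dissolved in DMSO, absorbance read at 570 nm (reference 630 nm). Triplicates; three independent experiments.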

Cholinesterase = Cholinesterase (Equus caballus, UniProt P81908); assay: Inhibition of equine serum BuChE using butyrylthiocholine iodide as substrate preincubated for 5 mins followed by substrate addition measured after 2 mins by Ellman's method
Method in brief: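 BuChE from equine serum (0.06 U/mL) in 0.1 M phosphate buffer pH 8.0, compounds diluted from ethanol stocks to 1-100 µM final, standing 5 min before DTNB. Started with 0.075 M butyrylthiocholine; A412 read 2 min later at 25°C. Enzyme-free blanks and inhibitor-free full-activity controls included. Triplicates; IC50 from nonlinear regression of concentration-inhibition data.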

SH-SY5Y [2] = assay: Antioxidant activity in human SH-SY5Y cells assessed as inhibition of H2O2-induced ROS production at 10 to 20 uM after 24 hrs by DCFH-DA fluorescent assay; type: functional, cell-based
Method in brief: (§2)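 SH-SY5Y cells seeded at 2 × 10^4/well and exposed 24 h to H2O2 (200 μM) with or without compound at 5, 10 and 20 μM. Intracellular ROS then probed with DCFH-DA for 20 min and total DCF fluorescence read on a plate reader. Mean ± S.D of three experiments, each in triplicate; one-way ANOVA with Bonferroni test.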

Acetylcholinesterase = Acetylcholinesterase (Electrophorus electricus, UniProt O42275); assay: Inhibition of electric eel AChE using acetylthiocholine iodide as substrate preincubated for 5 mins followed by substrate addition measured after 2 mins by Ellman's method
[3] = Cytotoxicity against human SH-SY5Y cells assessed as cell viability at 5 uM after 48 hrs by MTT assay; type: cell-based; settings: read-out: Activity; method in brief: as §1
SH-SY5Y [4] = assay: Cytotoxicity against human SH-SY5Y cells assessed as decrease in cell viability up to 100 uM after 24 hrs by MTT assay; type: cell-based
[5] = target: T1, Amyloid-beta precursor protein (Homo sapiens, UniProt P05067); assay: Inhibition of self-induced amyloid beta (1 to 42) (unknown origin) aggregation incubated for 48 hrs measured after 5 mins by thioflavin-T fluorescence assay
SH-SY5Y [6] = assay: Neuroprotective activity against H2O2-induced neurotoxicity in human SH-SY5Y cells assessed as cell viability after 24 hrs by MTT assay relative to control; type: functional, cell-based
Method in brief: (§3)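 SH-SY5Y cells seeded at 2 × 10^4/well and incubated 24 h. Medium then replaced with serum-free DMEM containing 200 μM H2O2 plus compound (5, 10, 20 μM) at 37°C for 24 h. Viability measured by MTT as % of untreated control, and morphology photographed under phase-contrast microscopy. Mean ± S.D of three experiments in triplicate; ANOVA with Bonferroni test.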

SH-SY5Y [7] = assay: Neuroprotective activity against amyloid beta (1 to 42)-induced neurotoxicity in human SH-SY5Y cells assessed as change in cell morphology at 20 uM after 24 hrs by phase contrast microscopy; type: functional, cell-based
Method in brief: (§4)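 Aβ1-42 treated with HFIP (1 mg/ml), sonicated, left 24 h at room temperature and lyophilized; film dissolved in DMSO. SH-SY5Y cells plated at 2 × 10^4/well and allowed to attach 24 h. Aβ (25 μM) added ± compound (5-20 μM) in fresh medium. Viability measured by MTT as % of control after 48 h (methods; text says 24 h co-treatment). Morphology imaged by phase-contrast microscopy.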

[8] = Cytotoxicity against human SH-SY5Y cells assessed as cell viability at 1 uM after 48 hrs by MTT assay; type: cell-based; settings: read-out: Activity; method in brief: as §1
SH-SY5Y [9] = assay: Neuroprotective activity against H2O2-induced cell death in human SH-SY5Y cells at 20 uM after 24 hrs by phase contrast microscopy; type: functional, cell-based; method in brief: as §3
[10] = target: T1, Amyloid-beta precursor protein; assay: Inhibition of amyloid beta (1 to 42) (unknown origin) aggregation at 25 uM after 72 hrs by transmission electron microscopy
Method in brief: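 Aβ1-42 stock diluted in 20 mM phosphate buffer (pH 7.4) at 4°C, then incubated at 37°C with or without compound. Final concentrations per methods: peptide 50 μM, compound 25 μM; figure legend gives 25 μM each. Incubation time given as 48 h (methods) and 72 h (text). Samples placed on carbon-coated grids, stained with 1% uranyl acetate and imaged by TEM.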

[11] = target: T1, Amyloid-beta precursor protein; assay: Potency index, ratio of curcumin IC50 to compound IC50 for self-induced amyloid beta (1 to 42) (unknown origin) aggregation
[12] = target: Acetylcholinesterase (Electrophorus electricus) (UniProt O42275); assay: Mixed type inhibition of electric eel AChE at 10 to 40 nM preincubated with enzyme for 15 mins followed by substrate addition by Lineweaver-Burk plot analysis
Method in brief: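 Electric eel AChE with the compound, preincubated at 37°C for 15 min before substrate addition. Reciprocal (Lineweaver-Burk) plots were drawn, and their slopes were plotted against inhibitor concentration in a weighted analysis. Ki was taken as the ratio of plot intercept to slope.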

[13] = Cytotoxicity against human SH-SY5Y cells assessed as cell viability at 10 uM after 48 hrs by MTT assay; type: cell-based; settings: read-out: Activity; method in brief: as §1
SH-SY5Y [14] = assay: Neuroprotective activity against H2O2-induced neurotoxicity in human SH-SY5Y cells assessed as change in cell morphology at 20 uM after 24 hrs by phase contrast microscopy; type: functional, cell-based; method in brief: as §3
SH-SY5Y [15] = assay: Neuroprotective activity against amyloid beta (1 to 42)-induced neurotoxicity in human SH-SY5Y cells assessed as cell viability treated for 24 hrs measured after 48 hrs by MTT assay; type: functional, cell-based; method in brief: as §4
[16] = Cytotoxicity against human SH-SY5Y cells assessed as cell viability at 25 uM after 48 hrs by MTT assay; type: cell-based; settings: read-out: Activity; method in brief: as §1
[17] = Cytotoxicity against human SH-SY5Y cells assessed as cell viability at 75 uM after 48 hrs by MTT assay; type: cell-based; settings: read-out: Activity; method in brief: as §1
[18] = Cytotoxicity against human SH-SY5Y cells assessed as cell viability at 100 uM after 48 hrs by MTT assay; type: cell-based; settings: read-out: Activity; method in brief: as §1
[19] = Selectivity index, ratio of IC50 for equine serum BuChE to IC50 for electric eel AChE
Method in brief: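 Ratio of IC50 values from the modified Ellman assay. Equine serum BuChE (0.06 U/mL) and electric eel AChE (0.22 U/mL), each in 0.1 M phosphate pH 8.0 with DTNB and 0.075 M thiocholine substrate, A412 at 2 min, 25°C. IC50s were means of three experiments.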

[20] = target: T1, Amyloid-beta precursor protein; assay: Inhibition of self-induced amyloid beta (1 to 42) (unknown origin) aggregation at 25 uM incubated for 48 hrs measured after 5 mins by thioflavin-T fluorescence assay
Method in brief: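 Aβ1-42 pretreated with HFIP, then diluted in 50 mM phosphate buffer pH 7.4 to 25 μM final. Incubated ± compound (25 μM) at 37°C for 48 h, then diluted in 50 mM glycine–NaOH pH 8.0 containing 5 μM thioflavin-T. Fluorescence read 5 min later (ex 450/em 485 nm). Inhibition % = (1−IFi/IFc)×100 after background subtraction; triplicate.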

SH-SY5Y [21] = assay: […] in human SH-SY5Y cells at 5 to 20 uM after 24 hrs by DCFH-DA fluorescent assay; type: ADME, cell-based
SH-SY5Y [22] = assay: Cytotoxicity against human SH-SY5Y cells assessed as decrease in cell viability after 48 hrs by MTT assay; type: cell-based; method in brief: as §1
SH-SY5Y [23] = assay: Antioxidant activity in human SH-SY5Y cells assessed as inhibition of H2O2-induced ROS production after 24 hrs by DCFH-DA fluorescent assay; type: functional, cell-based; method in brief: as §2

T1 sequence (P05067 whole entry): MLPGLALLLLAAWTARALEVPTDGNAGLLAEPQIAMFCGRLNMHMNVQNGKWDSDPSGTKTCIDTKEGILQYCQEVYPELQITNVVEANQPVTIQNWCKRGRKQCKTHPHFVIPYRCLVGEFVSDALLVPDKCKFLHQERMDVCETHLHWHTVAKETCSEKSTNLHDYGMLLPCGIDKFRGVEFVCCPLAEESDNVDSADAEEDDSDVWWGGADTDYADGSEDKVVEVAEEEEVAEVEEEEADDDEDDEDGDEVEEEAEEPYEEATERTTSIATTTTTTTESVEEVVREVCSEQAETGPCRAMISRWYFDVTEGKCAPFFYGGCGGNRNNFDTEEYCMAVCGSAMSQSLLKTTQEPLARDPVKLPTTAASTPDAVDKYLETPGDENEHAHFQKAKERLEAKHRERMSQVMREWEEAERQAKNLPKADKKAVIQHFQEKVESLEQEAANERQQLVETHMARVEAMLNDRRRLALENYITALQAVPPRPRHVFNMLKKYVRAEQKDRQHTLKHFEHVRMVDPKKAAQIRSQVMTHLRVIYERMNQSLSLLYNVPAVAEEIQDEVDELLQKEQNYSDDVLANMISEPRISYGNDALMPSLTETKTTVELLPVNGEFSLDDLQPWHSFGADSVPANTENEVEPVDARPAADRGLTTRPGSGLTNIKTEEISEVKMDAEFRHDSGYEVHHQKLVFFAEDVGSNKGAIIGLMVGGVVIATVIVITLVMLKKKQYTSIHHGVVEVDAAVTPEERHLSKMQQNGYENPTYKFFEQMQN
Acetylcholinesterase, sequence (O42275 whole entry): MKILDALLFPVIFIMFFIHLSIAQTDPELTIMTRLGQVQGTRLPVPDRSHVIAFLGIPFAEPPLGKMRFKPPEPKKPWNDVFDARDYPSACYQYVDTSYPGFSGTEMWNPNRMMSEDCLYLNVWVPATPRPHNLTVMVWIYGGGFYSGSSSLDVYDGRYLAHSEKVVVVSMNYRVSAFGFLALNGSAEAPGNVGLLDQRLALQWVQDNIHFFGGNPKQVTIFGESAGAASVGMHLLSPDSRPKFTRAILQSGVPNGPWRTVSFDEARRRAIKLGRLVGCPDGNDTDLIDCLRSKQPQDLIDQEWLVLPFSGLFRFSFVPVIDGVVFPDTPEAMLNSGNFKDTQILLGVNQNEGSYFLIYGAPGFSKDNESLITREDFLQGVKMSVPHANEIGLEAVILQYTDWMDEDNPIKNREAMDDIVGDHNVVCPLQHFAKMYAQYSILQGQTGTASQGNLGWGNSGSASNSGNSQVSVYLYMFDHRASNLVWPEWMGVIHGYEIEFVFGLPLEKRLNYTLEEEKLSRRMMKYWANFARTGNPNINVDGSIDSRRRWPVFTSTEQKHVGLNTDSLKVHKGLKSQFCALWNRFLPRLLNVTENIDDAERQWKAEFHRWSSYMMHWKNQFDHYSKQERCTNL
Cholinesterase, sequence (P81908 whole entry): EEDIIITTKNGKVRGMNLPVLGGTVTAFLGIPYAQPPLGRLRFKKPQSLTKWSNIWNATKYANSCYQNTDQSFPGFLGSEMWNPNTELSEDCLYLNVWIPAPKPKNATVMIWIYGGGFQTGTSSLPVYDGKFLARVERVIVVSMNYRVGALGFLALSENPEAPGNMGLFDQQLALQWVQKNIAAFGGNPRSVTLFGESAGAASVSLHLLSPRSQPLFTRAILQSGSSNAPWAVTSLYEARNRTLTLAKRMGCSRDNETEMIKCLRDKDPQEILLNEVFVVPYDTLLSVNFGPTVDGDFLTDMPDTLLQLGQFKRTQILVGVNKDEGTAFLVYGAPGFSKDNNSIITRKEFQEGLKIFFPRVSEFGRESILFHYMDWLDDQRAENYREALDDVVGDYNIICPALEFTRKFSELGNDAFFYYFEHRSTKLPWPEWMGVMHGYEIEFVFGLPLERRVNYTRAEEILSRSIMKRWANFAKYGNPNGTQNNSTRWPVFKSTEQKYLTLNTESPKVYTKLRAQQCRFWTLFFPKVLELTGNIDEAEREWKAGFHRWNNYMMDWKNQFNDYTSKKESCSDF
Acetylcholinesterase (Electrophorus electricus), sequence (O42275 24-633 limits assumed): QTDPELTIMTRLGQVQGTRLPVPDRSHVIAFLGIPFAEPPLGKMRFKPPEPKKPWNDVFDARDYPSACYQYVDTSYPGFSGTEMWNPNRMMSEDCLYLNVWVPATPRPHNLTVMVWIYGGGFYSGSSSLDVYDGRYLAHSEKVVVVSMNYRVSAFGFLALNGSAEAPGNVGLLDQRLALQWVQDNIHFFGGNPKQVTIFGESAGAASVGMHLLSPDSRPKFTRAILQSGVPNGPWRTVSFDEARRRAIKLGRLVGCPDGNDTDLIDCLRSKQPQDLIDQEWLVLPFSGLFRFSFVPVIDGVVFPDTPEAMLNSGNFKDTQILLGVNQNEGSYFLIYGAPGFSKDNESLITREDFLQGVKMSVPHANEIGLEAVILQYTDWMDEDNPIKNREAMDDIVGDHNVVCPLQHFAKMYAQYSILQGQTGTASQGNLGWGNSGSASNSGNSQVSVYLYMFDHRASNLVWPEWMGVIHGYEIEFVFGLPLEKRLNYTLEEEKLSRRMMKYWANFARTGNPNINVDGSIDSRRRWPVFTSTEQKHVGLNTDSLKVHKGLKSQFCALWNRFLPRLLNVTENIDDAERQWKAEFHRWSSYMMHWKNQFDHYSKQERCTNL

SMILES: O=C1C(=Cc2ccc(N3CCN(c4ncccn4)CC3)cc2)C(=O)c2ccccc21
- viability at 48 h, 50 µM [1]: 89.6%
- IC50 (Cholinesterase): 2780 nM
- inhibition (SH-SY5Y [2]): Active
- IC50 (Acetylcholinesterase): 36 nM
- viability at 48 h, 5 µM [3]: 96.4%
- Activity (SH-SY5Y [4]): Non-toxic
- IC50 [5]: 10100 nM
- Activity (SH-SY5Y [6]): Dose-dependent effect
- Activity (SH-SY5Y [7]): Active
- viability at 48 h, 1 µM [8]: 98.1%
- Activity (SH-SY5Y [9]): Active
- inhibition [10]: Active
- Ratio IC50 [11]: 1.5
- inhibition [12]: Active
- viability at 48 h, 10 µM [13]: 95.3%
- Activity (SH-SY5Y [14]): Active
- Activity (SH-SY5Y [15]): Dose-dependent effect
- viability at 48 h, 25 µM [16]: 93.9%
- viability at 48 h, 75 µM [17]: 86.3%
- viability at 48 h, 100 µM [18]: 82.3%
- Ratio IC50 [19]: 77.1
- inhibition [20]: 80.9%

SMILES: O=C1C(=Cc2ccc(N3CCN(C(c4ccccc4)c4ccccc4)CC3)cc2)C(=O)c2ccccc21
- IC50 (Cholinesterase): 3350 nM
- IC50 (Acetylcholinesterase): 61 nM
- IC50 [5]: 11800 nM
- Ratio IC50 [11]: 1.5
- Ratio IC50 [19]: 54.9
- inhibition [20]: 80.6%

SMILES: Cc1ccc(N2CCN(c3ccc(C=C4C(=O)c5ccccc5C4=O)cc3)CC2)cc1
- IC50 (Cholinesterase): 392 nM
- IC50 (Acetylcholinesterase): 251 nM
- Ratio IC50 [19]: 1.5
- inhibition [20]: 62.4%

SMILES: O=C1C(=Cc2ccc(N3CCN(c4ccccc4)CC3)cc2)C(=O)c2ccccc21
- IC50 (Cholinesterase): 4660 nM
- IC50 (Acetylcholinesterase): 2440 nM
- Ratio IC50 [19]: 1.9
- inhibition [20]: 57.3%

SMILES: O=C1C(=Cc2ccc(N3CCN(c4ccccn4)CC3)cc2)C(=O)c2ccccc21
- IC50 (Cholinesterase): 880 nM
- IC50 (Acetylcholinesterase): 112 nM
- Ratio IC50 [19]: 7.8
- inhibition [20]: 70.9%

SMILES: Cc1ccc(N2CCN(c3ccc(C=C4C(=O)c5ccccc5C4=O)cc3)CC2)c(C)c1
- IC50 (Cholinesterase): 415 nM
- IC50 (Acetylcholinesterase): 298 nM
- Ratio IC50 [19]: 1.39
- inhibition [20]: 69.9%

SMILES: O=C1C(=Cc2ccc(N3CCN(C(=O)c4ccccc4)CC3)cc2)C(=O)c2ccccc21
- IC50 (Cholinesterase): 13400 nM
- IC50 (Acetylcholinesterase): 14200 nM
- Ratio IC50 [19]: 0.9
- inhibition [20]: 53.9%

SMILES: O=C1C(=Cc2ccc(N3CCN(c4ccc(C(F)(F)F)cc4)CC3)cc2)C(=O)c2ccccc21
- IC50 (Cholinesterase): 2140 nM
- IC50 (Acetylcholinesterase): 141 nM
- Ratio IC50 [19]: 15.1
- inhibition [20]: 74.9%

SMILES: O=C1C(=Cc2ccc(N3CCN(c4ccc(F)cc4)CC3)cc2)C(=O)c2ccccc21
- IC50 (Cholinesterase): 5130 nM
- IC50 (Acetylcholinesterase): 173 nM
- Ratio IC50 [19]: 29.6
- inhibition [20]: 61.8%

SMILES: O=C1C(=Cc2ccc(N3CCN(Cc4ccc5c(c4)OCO5)CC3)cc2)C(=O)c2ccccc21
- IC50 (Cholinesterase): 4250 nM
- IC50 (Acetylcholinesterase): 131 nM
- Ratio IC50 [19]: 33.8
- inhibition [20]: 71.8%

SMILES: O=C1C(=Cc2ccc(N3CCN(c4ccc(Cl)cc4)CC3)cc2)C(=O)c2ccccc21
- IC50 (Cholinesterase): 1110 nM
- IC50 (Acetylcholinesterase): 231 nM
- Ratio IC50 [19]: 4.8
- inhibition [20]: 60.8%

SMILES: O=C1C(=Cc2ccc(N3CCN(C(=O)c4ccco4)CC3)cc2)C(=O)c2ccccc21
- viability at 48 h, 50 µM [1]: 89.6%
- IC50 (Cholinesterase): 2610 nM
- Activity (SH-SY5Y [21]): Non-toxic
- IC50 (Acetylcholinesterase): 48 nM
- viability at 48 h, 5 µM [3]: 96.4%
- Activity (SH-SY5Y [4]): Non-toxic
- IC50 [5]: 9200 nM
- Activity (SH-SY5Y [6]): Dose-dependent effect
- Activity (SH-SY5Y [7]): Active
- Activity (SH-SY5Y [22]): Dose-dependent effect
- viability at 48 h, 1 µM [8]: 98.1%
- Activity (SH-SY5Y [9]): Active
- inhibition (SH-SY5Y [23]): Dose-dependent effect
- inhibition [10]: Active
- Ratio IC50 [11]: 1.5
- viability at 48 h, 10 µM [13]: 95.3%
- Activity (SH-SY5Y [14]): Active
- Activity (SH-SY5Y [15]): Dose-dependent effect
- viability at 48 h, 25 µM [16]: 93.9%
- viability at 48 h, 75 µM [17]: 86.3%
- viability at 48 h, 100 µM [18]: 82.3%
- Ratio IC50 [19]: 54.2
- inhibition [20]: 82.2%
